The structures appear in SMILES notation. A value given as a limit tells only on which side of the number the result lay.

Data set [1] is filed under the species Homo sapiens. Kind of data set: Selectivity ratio of IC50 for recombinant his6-tagged DPP8 (unknown origin) to IC50 for recombinant his6-tagged DPP4 (unknown origin). The essentials:
(§1)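 His6-tagged DPP4, DPP8 and DPP9 were expressed in High Five insect cells by baculovirus and purified on Ni-NTA. Activity was followed continuously by fluorescence of AMC released from Ala-Pro-AMC (ex 355/em 460 nm). DPP4 ran at 50 pmol/L enzyme in HEPES pH 7.5 with 0.1 mg/mL BSA; DPP8 and DPP9 ran at pH 8.0. IC50s came from quadruplicate sigmoidal variable-slope fits, and the ratio is the IC50 ratio.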

The species entered for data set [2] is Homo sapiens. Nature of the data set: Selectivity ratio of IC50 for recombinant his6-tagged DPP9 (unknown origin) to IC50 for recombinant his6-tagged DPP4 (unknown origin). The essentials: as §1
The target in a further data set is Dipeptidyl peptidase 9 (Homo sapiens, UniProt Q86TI2). Kind of data set: Inhibition of recombinant his6-tagged DPP9 (unknown origin) expressed in baculovirus expression system using Ala-pro-AMC as substrate by fluorometric analysis.
Another data set has as its target Dipeptidyl peptidase 8 (Homo sapiens, UniProt Q6V1X1). Nature of the data set: Inhibition of recombinant his6-tagged DPP8 (unknown origin) expressed in baculovirus expression system using Ala-pro-AMC as substrate by fluorometric analysis.
Another data set concerns the target Dipeptidyl peptidase 4 (Homo sapiens, UniProt P27487). Kind of data set: Inhibition of recombinant his6-tagged DPP4 (unknown origin) expressed in baculovirus expression system using Ala-pro-AMC as substrate by fluorometric analysis.
The target of another data set is CYP2C9 (Homo sapiens, UniProt P11712). Kind of data set: Inhibition of CYP2C9 (unknown origin) at 100 uM relative to control. In kind it is ADME.
For another data set, the target named is Cytochrome P450 3A4 (Homo sapiens, UniProt P08684). Nature of the data set: Inhibition of CYP3A4 (unknown origin). In kind it is ADME.
The nature of data set [3]: Oral bioavailability in Sprague-Dawley rat at 20 mg/kg. In kind it is ADME, organism-based. The note with it: in vivo. The essentials: (§2)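 Sprague-Dawley rats were dosed orally or intravenously, and blood was sampled after dosing. Plasma was separated by centrifugation and deproteinized with methanol containing an internal standard. The supernatant was diluted with methanol, centrifuged again and quantified by LC/MS/MS.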

The nature of data set [4]: Apparent clearance in Sprague-Dawley rat at 5 mg/kg, iv. In kind it is ADME, organism-based. More on the design: dose 5 mg/kg, route intravenous. Conditions: in vivo, read-out: CL(app) (converted). The essentials: as §2
A short description of data set [5]: Half life in Sprague-Dawley rat at 5 mg/kg, iv. In kind it is ADME, organism-based. Further details: dose 5 mg/kg, route intravenous. The note with it: in vivo. The essentials:
as §2

The nature of data set [6]: Half life in Sprague-Dawley rat at 20 mg/kg, po. More on the design: dose 20 mg/kg, route oral. Conditions: in vivo. In kind it is ADME, organism-based. The essentials: as §2
The nature of data set [7]: Mean residence time in Sprague-Dawley rat at 5 mg/kg, iv. In kind it is ADME, organism-based. Further details: dose 5 mg/kg, route intravenous. The note with it: in vivo. The method, boiled down: as §2
Data set [8] can be described thus: Mean residence time in Sprague-Dawley rat at 20 mg/kg, po. In kind it is ADME, organism-based. Further details: dose 20 mg/kg, route oral. Conditions: in vivo. The essentials:
as §2

Data set [9] in a line: AUC (0 to infinity) in Sprague-Dawley rat at 5 mg/kg, iv. Conditions: plasma. More on the design: time infinity, dose 5 mg/kg, route intravenous. In kind it is ADME, organism-based. The essentials: as §2
Data set [10] can be described thus: AUC (0 to infinity) in Sprague-Dawley rat at 20 mg/kg, po. In kind it is ADME, organism-based. More on the design: time infinity, dose 20 mg/kg, route oral. Conditions: plasma. The essentials: as §2
Data set [11] in a line: AUC (0 to t) in Sprague-Dawley rat at 5 mg/kg, iv. Conditions: plasma. In kind it is ADME, organism-based. Further details: dose 5 mg/kg, route intravenous. The essentials: as §2
The nature of data set [12]: AUC (0 to t) in Sprague-Dawley rat at 20 mg/kg, po. In kind it is ADME, organism-based. More on the design: dose 20 mg/kg, route oral. The note with it: plasma. The method, boiled down:
as §2

Data set [13] is described as follows: Cmax in Sprague-Dawley rat at 5 mg/kg, iv. In kind it is ADME, organism-based. More on the design: dose 5 mg/kg, route intravenous. The note with it: in vivo. The method, boiled down: as §2
The nature of data set [14]: Cmax in Sprague-Dawley rat at 20 mg/kg, po. In kind it is ADME, organism-based. More on the design: dose 20 mg/kg, route oral. The note with it: in vivo. The essentials:
as §2

A short description of data set [15]: Tmax in Sprague-Dawley rat at 5 mg/kg, iv. In kind it is ADME, organism-based. Conditions: in vivo. More on the design: dose 5 mg/kg, route intravenous. The essentials: as §2
The nature of data set [16]: Tmax in Sprague-Dawley rat at 20 mg/kg, po. In kind it is ADME, organism-based. Further details: dose 20 mg/kg, route oral. Conditions: in vivo. The method, boiled down: as §2
The subject of data set [17] is Mus musculus. Kind of data set: Antidiabetic activity in ICR mouse assessed as decrease in blood glucose AUC (0 to 120 mins) administered for 30 mins prior to glucose challenge measured after 4 hrs by OGTT. In kind it is functional, organism-based. The essentials:
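ICR mice fasted 16 h, then given a single dose of 15 or 50 mg/kg; vehicle 0.5% methylcellulose (10 mL/kg), LAF237 30 mg/kg as positive control. Oral glucose 2.5 g/kg given 30 min after dosing (legend says 4 h). Blood glucose read at 0, 15, 30, 60, 90, 120 min for AUC0–120. Mean ± SE, n = 10; Student's t-test.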

Data set [18] deals with Mus musculus. Kind of data set: Antidiabetic activity in ICR mouse assessed as decrease in blood glucose AUC (0 to 120 mins) at 50 mg/kg administered for 30 mins prior to glucose challenge measured after 4 hrs by OGTT relative to vehicle-treated control. In kind it is functional. Further details: scale not given: the % may be the effect or the level left. The method, boiled down:
(§3)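 ICR mice were fasted 16 h and given one dose in 0.5% methylcellulose vehicle (10 mL/kg). An oral glucose load of 2.5 g/kg followed; methods state 30 min after dosing, the figure legend 4 h.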

In data set [19] the test system is Mus musculus. Nature of the data set: Antidiabetic activity in ICR mouse assessed as decrease in blood glucose AUC (0 to 120 mins) at 15 mg/kg administered for 30 mins prior to glucose challenge measured after 4 hrs by OGTT relative to vehicle-treated control. In kind it is functional. Further details: scale not given: the % may be the effect or the level left. The essentials: as §3

Sequence of Dipeptidyl peptidase 8 (Q6V1X1 whole entry): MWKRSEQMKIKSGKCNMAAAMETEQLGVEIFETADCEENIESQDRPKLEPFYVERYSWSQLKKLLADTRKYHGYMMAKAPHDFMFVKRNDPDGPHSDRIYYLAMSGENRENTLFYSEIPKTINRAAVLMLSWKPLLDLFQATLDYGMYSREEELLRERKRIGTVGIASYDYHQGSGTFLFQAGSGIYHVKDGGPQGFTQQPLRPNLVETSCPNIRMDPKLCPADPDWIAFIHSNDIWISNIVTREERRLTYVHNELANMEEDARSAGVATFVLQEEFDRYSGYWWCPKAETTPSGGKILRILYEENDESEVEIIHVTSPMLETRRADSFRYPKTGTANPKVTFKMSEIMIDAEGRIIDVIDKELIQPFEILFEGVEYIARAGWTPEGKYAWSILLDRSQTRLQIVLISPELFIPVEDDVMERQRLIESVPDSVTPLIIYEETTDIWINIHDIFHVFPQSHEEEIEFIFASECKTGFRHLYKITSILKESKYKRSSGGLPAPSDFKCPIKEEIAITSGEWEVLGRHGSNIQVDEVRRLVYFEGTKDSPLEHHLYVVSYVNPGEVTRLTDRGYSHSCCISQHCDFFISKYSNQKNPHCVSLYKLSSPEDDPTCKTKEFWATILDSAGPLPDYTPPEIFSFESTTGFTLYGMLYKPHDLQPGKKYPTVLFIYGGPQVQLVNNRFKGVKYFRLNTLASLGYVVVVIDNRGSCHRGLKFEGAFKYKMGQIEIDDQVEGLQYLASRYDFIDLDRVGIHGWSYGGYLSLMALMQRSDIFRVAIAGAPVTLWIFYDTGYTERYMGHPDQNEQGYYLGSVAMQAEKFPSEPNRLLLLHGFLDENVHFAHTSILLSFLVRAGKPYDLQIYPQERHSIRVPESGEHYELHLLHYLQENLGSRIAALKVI
Sequence of Cytochrome P450 3A4 (P08684 whole entry): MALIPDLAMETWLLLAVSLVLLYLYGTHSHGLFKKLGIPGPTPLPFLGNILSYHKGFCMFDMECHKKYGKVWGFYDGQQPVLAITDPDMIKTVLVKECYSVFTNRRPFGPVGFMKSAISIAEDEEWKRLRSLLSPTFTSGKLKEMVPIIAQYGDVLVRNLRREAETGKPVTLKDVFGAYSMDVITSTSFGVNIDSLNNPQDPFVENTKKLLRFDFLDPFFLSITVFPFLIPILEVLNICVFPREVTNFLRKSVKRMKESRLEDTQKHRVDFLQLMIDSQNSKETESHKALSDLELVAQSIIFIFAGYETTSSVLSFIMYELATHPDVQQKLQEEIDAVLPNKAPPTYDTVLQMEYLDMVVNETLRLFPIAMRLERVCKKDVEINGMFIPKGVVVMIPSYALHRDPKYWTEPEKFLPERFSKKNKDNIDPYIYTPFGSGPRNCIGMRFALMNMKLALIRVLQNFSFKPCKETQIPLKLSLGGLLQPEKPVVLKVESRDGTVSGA
Sequence of Dipeptidyl peptidase 4 (P27487 whole entry): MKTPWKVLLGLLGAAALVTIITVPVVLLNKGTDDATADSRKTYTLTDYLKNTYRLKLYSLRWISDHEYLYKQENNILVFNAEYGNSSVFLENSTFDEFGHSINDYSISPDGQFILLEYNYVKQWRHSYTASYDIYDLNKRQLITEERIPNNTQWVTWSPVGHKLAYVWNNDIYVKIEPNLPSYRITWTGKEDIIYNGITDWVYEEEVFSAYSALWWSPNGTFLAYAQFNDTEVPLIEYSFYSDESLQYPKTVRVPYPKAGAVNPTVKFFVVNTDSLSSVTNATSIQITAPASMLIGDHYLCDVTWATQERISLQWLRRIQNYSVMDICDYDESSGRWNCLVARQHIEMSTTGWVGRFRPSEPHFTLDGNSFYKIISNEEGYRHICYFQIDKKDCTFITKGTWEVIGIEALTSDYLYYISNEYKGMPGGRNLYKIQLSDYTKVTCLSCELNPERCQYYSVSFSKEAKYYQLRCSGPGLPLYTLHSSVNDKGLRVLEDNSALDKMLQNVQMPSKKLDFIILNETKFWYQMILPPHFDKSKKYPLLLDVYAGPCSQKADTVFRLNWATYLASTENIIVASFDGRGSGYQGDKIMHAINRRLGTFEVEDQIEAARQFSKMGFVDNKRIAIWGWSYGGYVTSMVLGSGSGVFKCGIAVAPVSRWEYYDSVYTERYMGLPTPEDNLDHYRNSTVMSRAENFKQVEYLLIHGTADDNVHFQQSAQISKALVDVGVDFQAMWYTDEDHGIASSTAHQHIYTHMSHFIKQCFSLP
Sequence of CYP2C9 (P11712 whole entry): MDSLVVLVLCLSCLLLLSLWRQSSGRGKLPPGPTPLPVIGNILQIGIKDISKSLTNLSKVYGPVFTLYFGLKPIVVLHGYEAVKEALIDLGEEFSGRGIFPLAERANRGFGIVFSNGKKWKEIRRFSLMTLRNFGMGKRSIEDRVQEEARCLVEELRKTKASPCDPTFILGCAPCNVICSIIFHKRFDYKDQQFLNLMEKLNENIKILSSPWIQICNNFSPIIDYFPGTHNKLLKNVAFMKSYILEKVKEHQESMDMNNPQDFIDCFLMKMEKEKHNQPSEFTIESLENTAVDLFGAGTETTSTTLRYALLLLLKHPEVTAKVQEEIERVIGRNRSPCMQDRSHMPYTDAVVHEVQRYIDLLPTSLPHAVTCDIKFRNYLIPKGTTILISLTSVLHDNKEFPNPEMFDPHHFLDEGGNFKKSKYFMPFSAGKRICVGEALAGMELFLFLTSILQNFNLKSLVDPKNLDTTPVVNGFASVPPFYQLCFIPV
Sequence of Dipeptidyl peptidase 9 (Q86TI2 whole entry): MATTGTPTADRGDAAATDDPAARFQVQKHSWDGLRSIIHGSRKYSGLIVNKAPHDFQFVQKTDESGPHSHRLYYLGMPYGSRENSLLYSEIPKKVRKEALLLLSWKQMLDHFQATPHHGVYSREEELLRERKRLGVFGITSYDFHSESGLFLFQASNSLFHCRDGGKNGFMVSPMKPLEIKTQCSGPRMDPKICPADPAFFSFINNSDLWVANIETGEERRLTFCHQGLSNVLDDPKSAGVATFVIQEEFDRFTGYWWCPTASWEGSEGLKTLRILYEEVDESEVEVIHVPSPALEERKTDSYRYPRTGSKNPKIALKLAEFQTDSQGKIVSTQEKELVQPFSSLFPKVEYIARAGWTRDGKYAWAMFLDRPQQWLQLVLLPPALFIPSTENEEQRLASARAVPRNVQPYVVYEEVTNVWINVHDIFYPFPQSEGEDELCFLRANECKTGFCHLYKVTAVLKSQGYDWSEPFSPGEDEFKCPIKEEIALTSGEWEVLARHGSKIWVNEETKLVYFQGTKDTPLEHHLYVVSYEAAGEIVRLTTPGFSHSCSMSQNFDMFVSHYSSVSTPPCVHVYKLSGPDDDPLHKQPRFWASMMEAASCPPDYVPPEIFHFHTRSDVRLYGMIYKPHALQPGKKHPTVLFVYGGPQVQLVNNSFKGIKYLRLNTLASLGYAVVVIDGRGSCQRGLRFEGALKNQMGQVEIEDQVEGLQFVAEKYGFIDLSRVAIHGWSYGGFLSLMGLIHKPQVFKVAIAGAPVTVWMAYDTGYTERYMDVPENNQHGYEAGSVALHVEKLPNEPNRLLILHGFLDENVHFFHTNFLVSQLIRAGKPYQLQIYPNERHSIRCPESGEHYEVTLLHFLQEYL

Take `N#C[C@@H]1CCCN1C(=O)[C@@H](N)Cc1ccoc1`: the Ratio IC50 in the data set filed under Homo sapiens [1] and in the data set filed under Homo sapiens [2] was > 2.5 each time. In addition, the IC50 (commonly the concentration needed to halve the response being measured) on Dipeptidyl peptidase 9 was > 288 µM; on Dipeptidyl peptidase 8 it was > 288 µM; on Dipeptidyl peptidase 4, 114 µM.
Take `N#C[C@@H]1C[C@H](F)CN1C(=O)[C@@H](N)Cc1cc2c(cc1Br)OCO2`: the inhibition – broadly, the relative decrease from the control value, in per cent – at 100 µM against CYP2C9 is -20.3%. In addition, the half-inhibitory concentration (IC50) at Cytochrome P450 3A4 turned out to be 2.2 µM. In addition, in data set [3], the bioavailability (usually the share of a dose that reaches the circulation, judged against a reference dose that is usually intravenous) worked out at 16.8%. Besides, in data set [4], the clearance is 43.5 mL/min/kg. The half-life (in general, the time in which the quantity being followed falls by half) in data set [5] was 37.8 min; in data set [6], 218 min. Also, the mean residence time MRT (usually the average time that molecules of a dose stay in the body) came out at 33 min in data set [7] and 189 min in [8]. For the same compound, the AUC(0-inf) (as a rule, the area under the concentration-time curve extrapolated to infinity) in [9] is 1920 ng·h/mL; in data set [10], 1580 ng·h/mL. The AUC(0-t) (in general, the area under the concentration-time curve up to a stated or last time point) stood at 1920 ng·h/mL in [11] and 1290 ng·h/mL in [12]. The figures for the Cmax in data set [13] and in data set [14] were 2030 ng/mL and 2200 ng/mL, respectively. Moreover, the Tmax in data set [15] and in data set [16] was 18 min throughout. The Activity entry in the data set with Mus musculus [17] is “Dose-dependent effect”; in the data set on Mus musculus [18] it was 23.6%; in the data set with Mus musculus [19] it was 12.2%.

The values are drawn from ChEMBL document CHEMBL3124820, “Design, synthesis and biological evaluation of hetero-aromatic moieties substituted pyrrole-2-carbonitrile derivatives as dipeptidyl peptidase IV inhibitors” (Eur J Med Chem, 2014).
